# ChEMBL document CHEMBL1124461, “Aromatic dienoyl tetramic acids. Novel antibacterial agents with activity against anaerobes and staphylococci” (J Med Chem, 1989)
# Legend:
# [1] = target: DNA-directed RNA polymerase subunit beta (Escherichia coli K-12) (UniProt P0A8V2); experiment: Percent inhibition at a concentration of 100 ug/mL of RNA polymerase isolated from Escherichia coli K12 (Sigma)
# [2] = test system: Bacteroides thetaiotaomicron; experiment: Minimum inhibitory concentration against Bacteroides thetaiotaomicron ATCC 29741; type: functional
# Summary of the method: (§1)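 Anaerobic MICs by 2-fold dilution in Wilkens-Chalgren broth, reported in micrograms/milliliter.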
# [3] = test system: Clostridioides difficile; experiment: Minimum inhibitory concentration against Clostridium difficile ATCC 9689; type: functional; summary of the method: as §1
# [4] = test system: Bacteroides fragilis; experiment: Minimum inhibitory concentration against Bacteroides fragilis ATCC 25285; type: functional; summary of the method: as §1
# [5] = test system: Clostridium perfringens; experiment: Minimum inhibitory concentration against Clostridium perfringens ATCC 13124; type: functional
# Summary of the method: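 Anaerobic MIC by 2-fold dilution in Wilkens-Chalgren broth; values in µg/mL.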
# [6] = test system: Staphylococcus epidermidis; experiment: Minimum inhibitory concentration (MIC) against the strain Staphylococcus epidermidis 3519
# [7] = test system: Streptococcus pyogenes; experiment: Minimum inhibitory concentration (MIC) against the cell line Streptococcus pyogenes EES61; type: functional
# Summary of the method: (§2)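 Aerobic MICs by 2-fold dilution on brain–heart infusion agar, reported in micrograms/milliliter.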
# [8] = test system: Escherichia coli; experiment: Minimum inhibitory concentration (MIC) against the cell line Escherichia coli H560; type: functional; summary of the method: as §2
# [9] = test system: Staphylococcus aureus; experiment: Minimum inhibitory concentration (MIC) against the cell line Staphylococcus aureus 45; type: functional; summary of the method: as §2
# [10] = test system: Micrococcus luteus; experiment: Minimum inhibitory concentration (MIC) against the cell line Micrococcus luteus ATCC 4698; type: functional; summary of the method: as §2
# [11] = test system: Escherichia coli; experiment: Minimum inhibitory concentration (MIC) against the cell line Escherichia coli juhl; type: functional; summary of the method: as §2
# [12] = test system: Pseudomonas aeruginosa; experiment: Minimum inhibitory concentration (MIC) against the cell line Pseudomonas aeruginosa A5007; type: functional; summary of the method: as §2
# [13] = test system: Staphylococcus aureus; experiment: Minimum inhibitory concentration (MIC) against the cell line Staphylococcus aureus ATCC 6538P; type: functional; summary of the method: as §2
# [14] = test system: Staphylococcus aureus; experiment: Minimum inhibitory concentration (MIC) against the cell line Staphylococcus aureus A5177; type: functional; summary of the method: as §2
# [15] = test system: Streptococcus equinus; experiment: Minimum inhibitory concentration (MIC) against the cell line Streptococcus bovis A5169; type: functional; summary of the method: as §2
# [16] = test system: Staphylococcus aureus; experiment: Minimum inhibitory concentration (MIC) against the cell line Staphylococcus aureus CMX 686B; type: functional; summary of the method: as §2
# DNA-directed RNA polymerase subunit beta (Escherichia coli K-12), sequence (P0A8V2 whole entry, looked up): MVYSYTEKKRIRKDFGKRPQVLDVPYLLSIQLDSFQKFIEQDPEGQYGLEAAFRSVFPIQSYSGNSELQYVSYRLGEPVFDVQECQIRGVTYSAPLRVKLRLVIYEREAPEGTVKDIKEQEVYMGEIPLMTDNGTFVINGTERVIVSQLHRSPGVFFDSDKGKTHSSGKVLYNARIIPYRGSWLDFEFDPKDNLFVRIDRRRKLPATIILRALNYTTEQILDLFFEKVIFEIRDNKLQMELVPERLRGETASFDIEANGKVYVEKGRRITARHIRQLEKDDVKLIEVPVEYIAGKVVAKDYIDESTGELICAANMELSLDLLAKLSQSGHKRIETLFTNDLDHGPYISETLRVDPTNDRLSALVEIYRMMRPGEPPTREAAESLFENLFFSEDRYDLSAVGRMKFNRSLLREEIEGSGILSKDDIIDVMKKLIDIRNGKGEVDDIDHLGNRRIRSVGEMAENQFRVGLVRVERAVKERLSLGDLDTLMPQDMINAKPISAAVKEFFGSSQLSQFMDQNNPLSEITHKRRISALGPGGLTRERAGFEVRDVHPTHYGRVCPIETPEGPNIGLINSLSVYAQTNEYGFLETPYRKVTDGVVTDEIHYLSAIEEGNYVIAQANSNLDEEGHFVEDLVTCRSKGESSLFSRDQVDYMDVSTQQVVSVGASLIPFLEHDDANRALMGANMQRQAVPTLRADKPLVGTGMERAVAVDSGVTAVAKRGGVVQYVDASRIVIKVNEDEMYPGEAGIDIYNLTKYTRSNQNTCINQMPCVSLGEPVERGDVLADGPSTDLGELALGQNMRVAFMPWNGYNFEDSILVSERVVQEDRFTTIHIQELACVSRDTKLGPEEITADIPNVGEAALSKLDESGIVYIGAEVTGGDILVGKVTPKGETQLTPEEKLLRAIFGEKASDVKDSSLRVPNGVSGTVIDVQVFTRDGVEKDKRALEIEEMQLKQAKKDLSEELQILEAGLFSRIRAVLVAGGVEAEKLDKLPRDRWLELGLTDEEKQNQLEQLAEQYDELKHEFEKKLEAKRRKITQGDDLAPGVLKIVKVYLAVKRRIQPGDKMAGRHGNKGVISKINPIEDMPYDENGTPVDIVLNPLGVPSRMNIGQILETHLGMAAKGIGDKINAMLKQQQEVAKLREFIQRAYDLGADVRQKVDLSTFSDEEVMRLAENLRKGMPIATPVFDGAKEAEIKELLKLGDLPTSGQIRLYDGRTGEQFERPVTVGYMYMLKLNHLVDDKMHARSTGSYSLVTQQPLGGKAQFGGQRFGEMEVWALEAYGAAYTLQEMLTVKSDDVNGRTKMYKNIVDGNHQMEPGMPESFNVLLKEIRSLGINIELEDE
SMILES,MIC [2],MIC [3],MIC [4],MIC [5],also measured
O=C(/C=C/C(Cl)=C/c1ccccc1)C1=C(O)CNC1=O,8 µg/mL,4 µg/mL,8 µg/mL,4 µg/mL,inhibition [1]: 3.2%
CC(/C=C/C(O)=C1\C(=O)CN(C)C1=O)=C\C(C)C1CCCCC1 (stereo unspecified),62 µg/mL,2 µg/mL,8 µg/mL,2 µg/mL,
CC(/C=C/C(=O)C1=C(O)CN(C)C1=O)=C\c1ccc(-c2ccccc2)cc1,125 µg/mL,≤ 0.5 µg/mL,8 µg/mL,31 µg/mL,
CC(/C=C/C(=O)C1=C(O)CN(C)C1=O)=C\c1cccc2ccccc12,2 µg/mL,< 0.5 µg/mL,< 0.5 µg/mL,< 0.5 µg/mL,MIC [6]: 3.1 µg/mL; MIC [7]: 12.5 µg/mL; MIC [8]: > 100 µg/mL; MIC [9]: 3.1 µg/mL; MIC [10]: 6.2 µg/mL; MIC [11]: > 100 µg/mL; MIC [12]: > 100 µg/mL; MIC [13]: 3.1 µg/mL; MIC [14]: 3.1 µg/mL; MIC [15]: 50 µg/mL; MIC [16]: 3.1 µg/mL
CC(/C=C/C(=O)C1=C(O)CN(C)C1=O)=C\c1ccccn1,125 µg/mL,8 µg/mL,62 µg/mL,31 µg/mL,
CN1CC(O)=C(C(=O)/C=C/C=C/c2ccccc2[N+](=O)[O-])C1=O,62 µg/mL,62 µg/mL,62 µg/mL,62 µg/mL,
CC(/C=C/C(=O)C1=C(O)CN(C)C1=O)=C\C1CCCCC1,8 µg/mL,4 µg/mL,8 µg/mL,4 µg/mL,
COCCOCc1ccc2ccccc2c1/C=C(C)/C=C/C(O)=C1\C(=O)CN(C)C1=O,250 µg/mL,8 µg/mL,125 µg/mL,125 µg/mL,
O=C(/C=C/C(Br)=C/c1ccccc1)C1=C(O)CNC1=O,8 µg/mL,8 µg/mL,8 µg/mL,31 µg/mL,inhibition [1]: 7.3%
CC(/C=C/C(O)=C1\C(=O)CNC1=O)=C\c1ccccc1,4 µg/mL,4 µg/mL,4 µg/mL,8 µg/mL,inhibition [1]: 4.5%
O=C(/C=C/C=C/c1ccccc1)C1=C(O)CNC1=O,50 µg/mL,25 µg/mL,50 µg/mL,25 µg/mL,
CO[C@H]1/C=C/O[C@@]2(C)Oc3c(C)c(O)c4c(O)c(c(/C=N/N5CCN(C)CC5)c(O)c4c3C2=O)NC(=O)/C(C)=C\C=C\[C@H](C)[C@H](O)[C@@H](C)[C@@H](O)[C@@H](C)[C@H](OC(C)=O)[C@@H]1C,,,,,inhibition [1]: 57%
CC(/C=C/C(=O)C1=C(O)CN(C)C1=O)=C\c1cnc2ccccc2c1,4 µg/mL,2 µg/mL,2 µg/mL,2 µg/mL,
CN1CC(O)=C(C(=O)/C=C/C(Cl)=C/c2ccccc2)C1=O,16 µg/mL,8 µg/mL,16 µg/mL,8 µg/mL,
CC(/C=C/C(=O)C1=C(O)CN(C)C1=O)=C\c1ccccc1,8 µg/mL,4 µg/mL,4 µg/mL,8 µg/mL,
CC(/C=C/C(=O)C1=C(O)CN(C)C1=O)=C\c1c(O)ccc2ccccc12,31 µg/mL,16 µg/mL,31 µg/mL,16 µg/mL,
CN1CC(O)=C(C(=O)/C=C/C=C/c2ccccc2)C1=O,62 µg/mL,16 µg/mL,62 µg/mL,125 µg/mL,

SMILES,MIC [2],MIC [3],MIC [4],MIC [5],also measured
CN1CC(=O)\C(=C(O)/C=C/C=C/c2ccc(N(C)C)cc2)C1=O,62 µg/mL,31 µg/mL,125 µg/mL,31 µg/mL,
CC(/C=C/C(=O)C1=C(O)C(C)N(C)C1=O)=C\c1ccc2ccccc2c1 (stereo unspecified),62 µg/mL,62 µg/mL,62 µg/mL,31 µg/mL,
CC(/C=C/C(=O)C1=C(O)CN(C)C1=O)=C\c1ccc(F)c2ccccc12,2 µg/mL,31 µg/mL,2 µg/mL,62 µg/mL,
CC(/C=C/C(O)=C1\C(=O)CN(C)C1=O)=C\C(C)c1ccccc1 (stereo unspecified),16 µg/mL,125 µg/mL,8 µg/mL,125 µg/mL,
CC(/C=C/C(O)=C1\C(=O)CN(C)C1=O)=C\C(C)C,62 µg/mL,31 µg/mL,31 µg/mL,31 µg/mL,
CC(/C=C/C(=O)C1=C(O)CN(C)C1=O)=C\c1ccnc2ccccc12,31 µg/mL,8 µg/mL,16 µg/mL,8 µg/mL,
CN1CC(O)=C(C(=O)/C=C/C(Br)=C/c2ccccc2)C1=O,16 µg/mL,16 µg/mL,16 µg/mL,8 µg/mL,
CC(/C=C/C(=O)C1=C(O)CN(C)C1=O)=C\CC1CCCCC1,31 µg/mL,2 µg/mL,8 µg/mL,2 µg/mL,
CC(/C=C/C(=O)C1=C(O)CN(C)C1=O)=C\C1CCc2ccccc2C1 (stereo unspecified),62 µg/mL,125 µg/mL,125 µg/mL,125 µg/mL,
CC(/C=C/C(O)=C1\C(=O)CNC1=O)=C\c1ccc2ccccc2c1,≤ 0.5 µg/mL,≤ 0.5 µg/mL,≤ 0.5 µg/mL,≤ 0.5 µg/mL,inhibition [1]: 13.1%; MIC [6]: 3.1 µg/mL; MIC [7]: 12.5 µg/mL; MIC [8]: > 100 µg/mL; MIC [9]: 0.78 µg/mL; MIC [10]: 6.2 µg/mL; MIC [11]: > 100 µg/mL; MIC [12]: 100 µg/mL; MIC [13]: 0.78 µg/mL; MIC [14]: 1.56 µg/mL; MIC [15]: 12.5 µg/mL; MIC [16]: 0.78 µg/mL
CCCCCCCCCCC/C=C(C)/C=C/C(O)=C1\C(=O)CN(C)C1=O,125 µg/mL,4 µg/mL,125 µg/mL,31 µg/mL,
COc1ccc(/C=C(C)/C=C/C(O)=C2\C(=O)CN(C)C2=O)c2ccccc12,125 µg/mL,4 µg/mL,62 µg/mL,2 µg/mL,
CCC[C@@H]1C[C@@H](C(=O)N[C@@H]([C@H]2O[C@H](SC)[C@H](O)[C@@H](O)[C@H]2O)[C@H](C)Cl)N(C)C1 [CLINDAMYCIN],8 µg/mL,1 µg/mL,2 µg/mL,< 0.5 µg/mL,
CC(/C=C/C(=O)C1=C(O)CN(C)C1=O)=C\C1CCCCO1 (stereo unspecified),125 µg/mL,125 µg/mL,125 µg/mL,125 µg/mL,
CCCCCC(/C=C/C(O)=C1\C(=O)CN(C)C1=O)=C\c1ccccc1,125 µg/mL,31 µg/mL,62 µg/mL,16 µg/mL,inhibition [1]: 5.6%
CC(/C=C/C(O)=C1\C(=O)C2CCCN2C1=O)=C\c1ccc2ccccc2c1 (stereo unspecified),62 µg/mL,16 µg/mL,31 µg/mL,31 µg/mL,
CC(/C=C/C(O)=C1\C(=O)CNC1=O)=C\c1cccc2ccccc12,1 µg/mL,1 µg/mL,1 µg/mL,1 µg/mL,MIC [6]: 6.2 µg/mL; MIC [7]: 12.5 µg/mL; MIC [8]: > 100 µg/mL; MIC [9]: 3.1 µg/mL; MIC [10]: 12.5 µg/mL; MIC [11]: 100 µg/mL; MIC [12]: 100 µg/mL; MIC [13]: 3.1 µg/mL; MIC [14]: 3.1 µg/mL; MIC [15]: 6.2 µg/mL; MIC [16]: 3.1 µg/mL
